ChEMBL document CHEMBL2040734, “Benzothiazoles: search for anticancer agents” (2012)

Assays:
Type in all cases: functional
[1] = system: SF-268; assay: Cytotoxicity against human SF268 cells assessed as cell growth at 0.1 uM after 48 hrs by sulforhodamine B assay; conditions: SF-268, 48 h, read-out: Activity
[2] = system: NCI-H460; assay: Growth inhibition of human NCI-H460 cells after 48 hrs by sulforhodamine B assay; conditions: NCI-H460, 48 h
Summary of the method: (§1)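 Adherent NCI-60 lines were grown in RPMI 1640 with 5% FBS and 2 mM L-glutamine, plated at 5000–40,000 cells/well and preincubated 24 h. They were then exposed to five concentrations (0.01–100 µM, from a DMSO stock) for 48 h at 37 °C, 5% CO2. Cells were fixed with cold TCA (10% final, 60 min, 4 °C) and stained with 0.4% SRB. Dye was solubilized in 10 mM Tris base and A515 read. GI50 was derived from time-zero, control and treated absorbances.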

[3] = system: HCT-15; assay: Cytotoxicity against human HCT15 cells assessed as cell growth at 100 uM after 48 hrs by sulforhodamine B assay; conditions: HCT-15, 48 h, read-out: Activity
Summary of the method: (§2)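 Five-dose NCI panel run at 0.01, 0.1, 1, 10 and 100 µM. Cells were in RPMI 1640 with 5% FBS and 2 mM L-glutamine, seeded at 5000–40,000 cells/well and pre-incubated 24 h. Drug was diluted from a DMSO stock into medium with 50 µg/ml gentamicin. Exposure was 48 h at 37 °C, 5% CO2. Cells were fixed with cold TCA and stained with 0.4% SRB, read at 515 nm. Percent growth came from time-zero, control and test absorbances.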

[4] = system: SW-620; assay: Cytotoxicity against human SW620 cells assessed as cell growth at 0.01 uM after 48 hrs by sulforhodamine B assay; conditions: SW-620, 48 h, read-out: Activity
[5] = system: HL-60(TB); assay: Cytotoxicity against human HL-60(TB) cells assessed as cell growth at 0.01 uM after 48 hrs by sulforhodamine B assay; conditions: HL-60, 48 h, read-out: Activity
Summary of the method: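 NCI five-dose screen on the HL-60(TB) leukaemia line, grown in RPMI 1640 with 5% FBS and 2 mM L-glutamine and plated for 24 h before dosing. DMSO stocks were diluted in medium. Cells were exposed 48 h at 37 °C, then settled cells were fixed in 16% TCA (final) and stained with SRB, absorbance 515 nm. Percent growth = (Ti−Tz)/(C−Tz)×100, or (Ti−Tz)/Tz×100 when Ti<Tz.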

[6] = system: A549; assay: Cytotoxicity against human A549 cells assessed as cell growth at 0.01 uM after 48 hrs by sulforhodamine B assay; conditions: A549, 48 h, read-out: Activity
Summary of the method: (§3)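 NCI-60 five-dose screen. Cells were grown in RPMI 1640 with 5% FBS and 2 mM L-glutamine and preincubated 24 h. Compound (DMSO stock) was tested at 0.01, 0.1, 1, 10 and 100 µM for 48 h at 37 °C. Cells were fixed in situ with cold TCA (final 10%) and stained with 0.4% SRB. A515 was read, and percent growth was calculated against time-zero and control plates.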

[7] = system: SK-MEL-5; assay: Cytotoxicity against human SK-MEL-5 cells assessed as cell growth at 0.1 uM after 48 hrs by sulforhodamine B assay; conditions: SK-MEL-5, 48 h, read-out: Activity
[8] = system: OVCAR-5; assay: Growth inhibition of human OVCAR5 cells after 48 hrs by sulforhodamine B assay; conditions: OVCAR-5, 48 h; summary of the method: as §1
[9] = system: DU-145; assay: Cytotoxicity against human DU145 cells assessed as cell growth at 100 uM after 48 hrs by sulforhodamine B assay; conditions: DU-145, 48 h, read-out: Activity; summary of the method: as §2
[10] = system: MDA-MB-231; assay: Growth inhibition of human MDA-MB-231 cells after 48 hrs by sulforhodamine B assay; conditions: MDA-MB-231, 48 h; summary of the method: as §1
[11] = system: A498; assay: Cytotoxicity against human A498 cells assessed as cell growth at 0.1 uM after 48 hrs by sulforhodamine B assay; conditions: A498, 48 h, read-out: Activity; summary of the method: as §3
[12] = system: LOX IMVI; assay: Cytotoxicity against human LOXIMVI cells assessed as cell growth at 100 uM after 48 hrs by sulforhodamine B assay; conditions: read-out: Activity
[13] = system: NCI-H322M; assay: Cytotoxicity against human NCI-H322M cells assessed as cell growth at 1 uM after 48 hrs by sulforhodamine B assay; conditions: read-out: Activity
[14] = system: MCF7; assay: Cytotoxicity against human MCF7 cells assessed as cell growth at 0.01 uM after 48 hrs by sulforhodamine B assay; conditions: MCF7, 48 h, read-out: Activity
[15] = system: OVCAR-8; assay: Cytotoxicity against human OVCAR8 cells assessed as cell growth at 10 '-5 M after 48 hrs by sulforhodamine B assay; conditions: OVCAR-8, 48 h, read-out: Activity
[16] = system: OVCAR-5; assay: Cytotoxicity against human OVCAR5 cells assessed as cell growth at 10 '-5 M after 48 hrs by sulforhodamine B assay; conditions: OVCAR-5, 48 h, read-out: Activity
[17] = system: COLO 205; assay: Cytotoxicity against human COLO205 cells assessed as cell growth at 10 '-5 M after 48 hrs by sulforhodamine B assay; conditions: COLO 205, 48 h, read-out: Activity
Summary of the method: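 Primary NCI-60 single-dose screen at 10 µM. Cells were grown in RPMI 1640 with 5% FBS and 2 mM L-glutamine and plated 24 h before drug addition. Compound was solubilized in DMSO, then exposed for 48 h at 37 °C under 5% CO2. Cells were TCA-fixed and stained with SRB, and absorbance was read at 515 nm. Growth was expressed relative to time-zero and untreated controls.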

[18] = system: UACC-257; assay: Cytotoxicity against human UACC257 cells assessed as cell growth at 10 uM after 48 hrs by sulforhodamine B assay; conditions: UACC-257, 48 h, read-out: Activity
[19] = system: OVCAR-3; assay: Cytotoxicity against human OVCAR3 cells assessed as cell growth at 0.01 uM after 48 hrs by sulforhodamine B assay; conditions: OVCAR-3, 48 h, read-out: Activity
[20] = system: MOLT-4; assay: Growth inhibition of human MOLT4 cells after 48 hrs by sulforhodamine B assay; conditions: MOLT-4, 48 h
Summary of the method: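 Leukemia suspension lines were grown in RPMI 1640 with 5% FBS and 2 mM L-glutamine and plated at 5000–40,000 cells/well with 24 h preincubation. They were treated at 0.01, 0.1, 1, 10 and 100 µM (DMSO stock) for 48 h at 37 °C. Settled cells were fixed with 80% TCA (16% final) and stained with 0.4% SRB in 1% acetic acid, then read at 515 nm. GI50 was calculated against time-zero and control wells.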

[21] = system: HCT-15; assay: Cytotoxicity against human HCT15 cells assessed as cell growth at 10 '-5 M after 48 hrs by sulforhodamine B assay; conditions: HCT-15, 48 h, read-out: Activity
Summary of the method: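 Primary one-dose screen across the NCI 60-line panel at 10 µM. Cells were grown in RPMI 1640 with 5% FBS and 2 mM L-glutamine and held 24 h before drug. Drug was diluted from a DMSO concentrate. Exposure was 48 h at 37 °C, 5% CO2. Cells were fixed with TCA and stained with SRB, with absorbance read at 515 nm. Percent growth was calculated against time-zero and untreated control.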

SMILES	growth at 0.1 µM [1] [%]	TGI [2] [nM]	growth at 100 µM [3] [%]	growth at 0.01 µM [4] [%]	growth at 0.01 µM [5] [%]	growth at 0.01 µM [6] [%]	growth at 0.1 µM [7] [%]	GI50 [8] [nM]	LC50 [8] [µM]	TGI [8] [nM]	growth at 100 µM [9] [%]	GI50 [10] [nM]	LC50 (concentration killing 50% of cells) [10] [µM]	TGI [10] [µM]	growth at 0.1 µM [11] [%]	growth at 100 µM [12] [%]	growth at 1 µM [13] [%]	growth at 0.01 µM [14] [%]	growth at 10 µM [15] [%]	growth at 10 µM [16] [%]	other results
Cc1ccc2nc(Nc3c(C)cccc3C)sc2c1	100	> 100000	40	97	107	103	92	> 100000	> 100	> 100000	65	528	> 100	59.8	68	57	91	90	56.4	65.6	LC50 (concentration killing 50% of cells) [2]: > 100 µM; growth at 10 µM [17]: 32.2%; growth at 10 µM [18]: 70%; growth at 0.01 µM [19]: 101%; GI50 [20]: > 100000 nM; LC50 [20]: > 100 µM; TGI [20]: > 100 µM; growth at 10 µM [21]: 19.9%
Clc1cccc(Cl)c1Nc1nc2cccc(Cl)c2s1	97	2970	-74	97	104	103	90	1480	5.61	2880	-85	304	4.06	1.42	67	-21	76	90	-13.8	1.07	GI50 [2]: 1320 nM; growth at 10 µM [17]: -90%; growth at 10 µM [18]: -71%; growth at 0.01 µM [19]: 98%; GI50 [20]: 1050 nM; LC50 [20]: > 100 µM; TGI [20]: 3.75 µM; growth at 10 µM [21]: -42.5%
